Experimental data as given in ChEMBL document CHEMBL3525975, “Acetylenic linkers in lead compounds: a study of the stability of the propargyl-linked antifolates” (Drug Metab Dispos, 2012).
Converted amounts (≈) assume the structure as drawn.

Experiments:
[1] = Kinetic solubility of the compound; format: physicochemical; conditions: read-out: Kinetic_solubility
Method in brief: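 20 or 40 mM DMSO stocks diluted into filtered water with or without 200 μg/ml methylcellulose. Centrifuged, held 30 min at room temperature, then reversed-phase HPLC (50% ACN / 50 mM potassium phosphate pH 7.0, isocratic). Solubility taken as the highest concentration where absorbance stays linear with log concentration.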

Dihydrofolate reductase = Dihydrofolate reductase (Staphylococcus aureus, UniProt P0A017); experiment: Inhibition of Staphylococcus aureus DHFR assessed as reduction in rate of NADPH consumption
Chain of Dihydrofolate reductase (P0A017 whole entry): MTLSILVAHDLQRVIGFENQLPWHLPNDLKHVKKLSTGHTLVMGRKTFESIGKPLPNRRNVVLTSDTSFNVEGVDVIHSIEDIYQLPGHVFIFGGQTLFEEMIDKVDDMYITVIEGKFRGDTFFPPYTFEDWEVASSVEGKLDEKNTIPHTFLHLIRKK
Method in brief: (§1)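 DHFR activity followed as NADPH consumption at 340 nm over 5 min. Pure enzyme at limiting concentration, 100 μM NADPH, 1 mM dihydrofolate. Buffer: 50 mM KCl, 10 mM 2-mercaptoethanol, 0.5 mM EDTA, 1 mg/ml BSA. Run in triplicate.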

[2] = Stability in pH 7.4 simulated intestinal fluid at 5 ug/ml after 24 hrs at 37 degC by reverse phase HPLC method; format: ADME; conditions: simulated gi fluid, pH 7.4, 24 h
Method in brief: (§2)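 Compounds incubated 24 h at 37°C in the stated fluid containing 200 μg/ml HPMC. Samples taken before and after incubation, quenched with equal volume ice-cold ACN, centrifuged and the supernatant run on reversed-phase HPLC. Stability = AUC after / AUC before incubation.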

[3] = Stability in water at 5 ug/ml after 24 hrs at 37 degC by reverse phase HPLC method; format: physicochemical; conditions: buffer; method in brief: as §2
[4] = Half life in mouse liver microsomes at 5 ug/ml at 37 degC by reverse phase HPLC method; format: ADME
Method in brief: (§3)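 Mouse liver microsomes (0.5 mg/ml) in 0.1 M potassium phosphate pH 7.4 with 200 μg/ml HPMC, 37°C. NADPH-regenerating system: 1.3 mM NADP+, 3.3 mM glucose 6-phosphate, 0.5 U/ml G6P dehydrogenase, 3.3 mM MgCl2. Final compound concentration 5 μg/ml; start by adding microsomes. Controls: DMSO, and compound without microsomes. Quench with ice-cold ACN, solid-phase cleanup, reversed-phase HPLC. Result is percent parent remaining vs pre-incubation. Half-life from the single time point, assuming first-order kinetics.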

[5] = Drug metabolism in mouse liver microsomes assessed as demethylation at 5 ug/ml after 1 hr at 37 degC by reverse phase HPLC method; format: ADME
[6] = Drug metabolism in mouse liver microsomes assessed as 4-(3-(4-(2,4-diamino-6-methylpyrimidin-5-yl)but-3-yn-2-yl)-5-methoxyphenyl)pyridine 1-oxide at 10 ug/ml by LC-MS/MS method; format: ADME
Method in brief: (§4)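 Compound at 10 μg/ml incubated 2 h with mouse liver microsomes (0.5 mg/ml protein, 37°C) in 0.1 M potassium phosphate pH 7.4 with 200 μg/ml HPMC and an NADPH-regenerating system. Controls were DMSO alone and reactions quenched with ACN immediately after adding microsomes. Reactions were stopped with equal volume ice-cold ACN, centrifuged, solid-phase purified and analysed by LC-MS/MS. Metabolite share = metabolite AUC / total metabolite AUC in the same injection.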

[7] = Stability in mouse liver microsomes assessed as parent compound remaining at 5 ug/ml after 1 hr at 37 degC by reverse phase HPLC method; format: ADME; conditions: read-out: Stability; method in brief: as §3
[8] = Drug metabolism in mouse liver microsomes assessed as 3-(4-(2,4-diamino-6-methylpyrimidin-5-yl)but-3-yn-2-yl)-5-(pyridin-4-yl)phenol formation at 10 ug/ml by LC-MS/MS method; format: ADME; method in brief: as §4
[9] = Stability in pH 1.2 simulated gastric fluid at 5 ug/ml after 24 hrs at 37 degC by reverse phase HPLC method; format: ADME; conditions: simulated gi fluid, pH 1.2, 24 h; method in brief: as §2
[10] = Drug metabolism in mouse liver microsomes assessed as 4-(3-(4-(2,4-diamino-6-ethylpyrimidin-5-yl)but-3-yn-2-yl)-5-methoxyphenyl)pyridine 1-oxide formation at 10 ug/ml by LC-MS/MS method; format: ADME; method in brief: as §4
[11] = Drug metabolism in mouse liver microsomes assessed as 3-(4-(2,4-diamino-6-ethylpyrimidin-5-yl)but-3-yn-2-yl)-5-(pyridin-4-yl)phenol formation at 10 ug/ml by LC-MS/MS method; format: ADME; method in brief: as §4
[12] = Drug metabolism in mouse liver microsomes assessed as 4-(3-(3-(2,4-diamino-6-ethylpyrimidin-5-yl)prop-2-ynyl)-4-methoxyphenyl)pyridine 1-oxide formation at 10 ug/ml by LC-MS/MS method; format: ADME; method in brief: as §4
[13] = Drug metabolism in mouse liver microsomes assessed as 2-(3-(2,4-diamino-6-ethylpyrimidin-5-yl)prop-2-ynyl)-4-(pyridin-4-yl)phenol formation at 10 ug/ml by LC-MS/MS method; format: ADME; method in brief: as §4
Liver [14] = experiment: Drug level in mouse liver microsomes treated with 10 ug/ml 5-(3-(3-methoxy-5-(pyridin-4-yl)phenyl)but-1-ynyl)-6-methylpyrimidine-2,4-diamine by LC-MS/MS method; format: ADME; method in brief: as §4
Liver [15] = experiment: Drug level in mouse liver microsomes treated with 10 ug/ml 6-ethyl-5-(3-(3-methoxy-5-(pyridin-4-yl)phenyl)prop-1-ynyl)pyrimidine-2,4-diamine by LC-MS/MS method; format: ADME; method in brief: as §4
Liver [16] = experiment: Drug level in mouse liver microsomes treated with 10 ug/ml 6-ethyl-5-(3-(3-methoxy-5-(pyridin-4-yl)phenyl)but-1-ynyl)pyrimidine-2,4-diamine by LC-MS/MS method; format: ADME; method in brief: as §4
Liver [17] = experiment: Drug level in mouse liver microsomes treated with 10 ug/ml 6-ethyl-5-(3-(2-methoxy-5-(pyridin-4-yl)phenyl)prop-1-ynyl)pyrimidine-2,4-diamine by LC-MS/MS method; format: ADME; method in brief: as §4
[18] = Drug metabolism in mouse liver microsomes assessed as 2-(4-(2,4-diamino-6-ethylpyrimidin-5-yl)but-3-yn-2-yl)-4-(pyridin-4-yl)phenol formation at 10 ug/ml by LC-MS/MS method; format: ADME; method in brief: as §4
[19] = Drug metabolism in mouse liver microsomes assessed as 4-(3-(4-(2,4-diamino-6-ethylpyrimidin-5-yl)but-3-yn-2-yl)-4-methoxyphenyl)pyridine 1-oxide formation at 10 ug/ml by LC-MS/MS method; format: ADME; method in brief: as §4
Liver [20] = experiment: Drug level in mouse liver microsomes treated with 10 ug/ml 6-ethyl-5-(3-(2-methoxy-5-(pyridin-4-yl)phenyl)but-1-ynyl)pyrimidine-2,4-diamine by LC-MS/MS method; format: ADME; method in brief: as §4
Staphylococcus aureus = experiment: Antimicrobial activity against Staphylococcus aureus; format: functional
[21] = Inhibition of Candida glabrata DHFR; design: species or system Nakaseomyces glabratus; method in brief: as §1

COc1cc(C(C)C#Cc2c(C)nc(N)nc2N)cc(N2CCOCC2)c1 (configuration not stated)
solubility kinetic [1]: > 80 µg/mL

CCc1nc(N)nc(N)c1C#CC(C)c1cc(OC)cc(N2CCOCC2)c1 (configuration not stated)
solubility kinetic [1]: > 80 µg/mL
IC50 (Dihydrofolate reductase): 26 nM

COc1cc(-c2ccncc2)cc(C(C)C#Cc2c(C)nc(N)nc2N)c1 (configuration not stated)
Stability [2]: Stable
Stability [3]: Stable
half-life at 5 ug/ml [4]: 38 min
Drug metabolism [5]: 15.9%
Drug metabolism [6]: metabolite_detected
remaining at 1 h, 5 ug/ml [7]: 33.7%
Drug metabolism [8]: metabolite_detected
Stability [9]: Stable

CCc1nc(N)nc(N)c1C#CC(C)c1cc(OC)cc(-c2ccncc2)c1 (configuration not stated)
Stability [2]: Stable
Stability [3]: Stable
half-life at 5 ug/ml [4]: 34 min
Drug metabolism [10]: metabolite_detected
Drug metabolism [5]: 28%
Drug metabolism [11]: metabolite_detected
remaining at 1 h, 5 ug/ml [7]: 29.2%
Stability [9]: Stable

CCc1nc(N)nc(N)c1C#CCc1cc(OC)cc(-c2ccncc2)c1
Stability [2]: Stable
Stability [3]: Stable
half-life at 5 ug/ml [4]: < 10 min
Drug metabolism [5]: 6.3%
remaining at 1 h, 5 ug/ml [7]: 0%
Stability [9]: Stable

CCc1nc(N)nc(N)c1C#CCc1cc(-c2ccncc2)ccc1OC
Stability [2]: Stable
Stability [3]: Stable
half-life at 5 ug/ml [4]: 31 min
Drug metabolism [5]: 19.7%
Drug metabolism [12]: metabolite_detected
remaining at 1 h, 5 ug/ml [7]: 26.5%
Stability [9]: Stable
Drug metabolism [13]: metabolite_detected

Cc1nc(N)nc(N)c1C#CC(C)c1cc(O)cc(-c2ccncc2)c1 (configuration not stated)
Drug metabolism (Liver [14]): metabolite_detected

CCc1nc(N)nc(N)c1C#CCc1cc(OC)cc(-c2cc[n+]([O-])cc2)c1
Drug metabolism (Liver [15]): metabolite_detected

CCc1nc(N)nc(N)c1C#CCc1cc(O)cc(-c2ccncc2)c1
Drug metabolism (Liver [15]): metabolite_detected

CCc1nc(N)nc(N)c1C#CC(C)c1cc(OC)cc(-c2cc[n+]([O-])cc2)c1 (configuration not stated)
Drug metabolism (Liver [16]): metabolite_detected

CCc1nc(N)nc(N)c1C#CCc1cc(-c2ccncc2)ccc1O
Drug metabolism (Liver [17]): metabolite_detected

CCc1nc(N)nc(N)c1C#CC(C)c1cc(O)cc(-c2ccncc2)c1 (configuration not stated)
Drug metabolism (Liver [16]): metabolite_detected

CCc1nc(N)nc(N)c1C#CC(C)c1cc(-c2ccncc2)ccc1OC (configuration not stated)
half-life at 5 ug/ml [4]: 65 min
Drug metabolism [18]: metabolite_detected
Drug metabolism [19]: metabolite_detected

CCc1nc(N)nc(N)c1C#CC(C)c1cc(-c2cc[n+]([O-])cc2)ccc1OC (configuration not stated)
Drug metabolism (Liver [20]): metabolite_detected
IC50 (Dihydrofolate reductase): 45 nM

COc1cc(C(C)C#Cc2c(C)nc(N)nc2N)cc(N2CCNCC2)c1 (configuration not stated)
solubility kinetic [1]: 60 µg/mL (≈ 164 µM)
IC50 (Dihydrofolate reductase): 130 nM
MIC (Staphylococcus aureus): 91.5 µg/mL (≈ 250 µM)

COc1cc(-c2cc[n+]([O-])cc2)cc(C(C)C#Cc2c(C)nc(N)nc2N)c1 (configuration not stated)
Drug metabolism (Liver [14]): metabolite_detected

COc1cc(-c2ccccc2)cc(C(C)C#Cc2c(C)nc(N)nc2N)c1 (configuration not stated)
solubility kinetic [1]: 20 µg/mL (≈ 55.8 µM)
IC50 (Dihydrofolate reductase): 61 nM
MIC (Staphylococcus aureus): 0.72 µg/mL (≈ 2.01 µM)

COc1cc(-c2cc(C)cc(C)c2)cc(C(C)C#Cc2c(C)nc(N)nc2N)c1 (configuration not stated)
IC50 [21]: 0.5 nM
